Laboratory results reported in ChEMBL document CHEMBL1148739, “Microwave-assisted ring opening of epoxides: a general route to the synthesis of 1-aminopropan-2-ols with anti malaria parasite activities” (J Med Chem, 2007).
pIC50: −log10 of the molar value. Active and inactive are the calls of the source. No cut-off for these calls is given here.

How the values were obtained:
Plasmodium falciparum [1] = assay: Antimalarial activity against Plasmodium falciparum 3D7 after 72 hrs; format: functional, organism-based; conditions: 3D7, 72 h
How it was run: (§1)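 P. falciparum in continuous culture in 5% O+ erythrocytes, RPMI-1640 with 25 mM HEPES, 0.5% albumax, 2 mM L-glutamine, gentamicin; 37 °C, 5% CO2/5% O2/90% N2; sorbitol-synchronized. Ring stages seeded at 0.05% parasitemia, 1.5% hematocrit; 72 h with threefold serial dilutions from 100 µM. HRPII accumulation after freeze-thaw lysis read as percent of untreated controls; duplicates; IC50 from 72 h HRPII production.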

MONO-MAC-6 = assay: Effect on cell viability in human MONO-MAC-6 cells at 100 uM after 24 hrs; format: functional, cell-based
How it was run: (§2)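 Cell lines kept at 37 °C in RPMI 1640 with L-glutamine and 10% fetal calf serum under 5% humidified CO2. Cell suspension (25 cells/µL) exposed to 100 µM compound for 24 h (one cell cycle) at 37 °C. Viability by Trypan Blue dye uptake; duplicates.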

Jurkat = assay: Effect on cell viability in human Jurkat lymphoblastoid cells at 100 uM after 24 hrs; format: functional, cell-based; how it was run: as §2
Plasmodium falciparum [2] = assay: Antimalarial activity against Plasmodium falciparum FCR3 after 72 hrs; format: functional, organism-based; conditions: FCR3, 72 h; how it was run: as §1
NALM-6 = assay: Effect on cell viability in human NALM6 cells at 100 uM after 24 hrs; format: functional, cell-based; how it was run: as §2
[3] = molecular target: T1, Aquaglyceroporin (Plasmodium falciparum) (UniProt Q8II36); assay: Inhibition of Plasmodium falciparum AQP expressed in BY4742-deltafpsl cells at 100 uM after 48 hrs; format: cell-based
T1 sequence (whole entry): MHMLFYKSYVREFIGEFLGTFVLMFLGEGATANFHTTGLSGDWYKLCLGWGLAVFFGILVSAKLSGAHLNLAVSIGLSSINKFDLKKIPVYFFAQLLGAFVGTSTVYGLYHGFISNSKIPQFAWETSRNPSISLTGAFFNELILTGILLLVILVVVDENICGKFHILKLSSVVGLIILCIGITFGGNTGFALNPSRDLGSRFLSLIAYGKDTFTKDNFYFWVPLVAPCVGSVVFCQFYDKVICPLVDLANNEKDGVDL
How it was run: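 BY4742Δfps1 yeast expressing PfAQP grown in 20 mM MES-buffered (pH 5.5) minimal YNB with 3% glucose, 0.1% proline, with or without 50 mM methylamine hydrochloride; compound at 100 µM, untreated cells as controls.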

Row | SMILES | pIC50 (Plasmodium falciparum [1]) | pIC50 (Plasmodium falciparum [2]) | Activity [3] | Activity (MONO-MAC-6) | Activity (Jurkat) | Activity (NALM-6)
1 | CN(Cc1ccccc1)CC(O)CSCc1ccccc1 (stereo not drawn) | 5.03 | 4.79 | – | inactive | inactive | inactive
2 | CCN(CC)CC(O)COCc1ccccc1 (stereo not drawn) | – | 4.55 | – | – | – | –
3 | OC(COCc1ccccc1)CN1CCCC1 (stereo not drawn) | – | 4.69 | – | – | – | –
4 | CN(Cc1ccccc1)CC(O)CN(C)Cc1ccccc1 | 4.36 | 4.36 | – | – | – | –
5 | OC(CNC1CCC1)COCc1ccccc1 (stereo not drawn) | – | 4.82 | – | – | – | –
6 | C=CCNCC(O)CCl (stereo not drawn) | – | 4.62 | – | – | – | –
7 | CN(Cc1ccccc1)CC(O)CNCc1ccccc1 (stereo not drawn) | 4.81 | 4.38 | – | – | – | –
8 | OC(CCl)CN1CCNCC1 (stereo not drawn) | 4.18 | 4.41 | – | inactive | inactive | inactive
9 | CCN1CCCC1CNCC(O)COCc1ccccc1 (stereo not drawn) | 4.49 | 4.80 | – | – | – | –
10 | CC(C)(C)NCC(O)COCc1ccccc1 (stereo not drawn) | – | 4.90 | – | – | – | –
11 | CN(Cc1ccccc1)CC(O)CCl (stereo not drawn) | 4.81 | 4.51 | – | inactive | inactive | inactive
12 | OC(CNc1ccccn1)COCc1ccccc1 (stereo not drawn) | – | 4.51 | – | – | – | –

Continued, in another order:

Row | pIC50 (Plasmodium falciparum [1]) | pIC50 (Plasmodium falciparum [2]) | Activity [3] | SMILES | Activity (MONO-MAC-6) | Activity (Jurkat) | Activity (NALM-6)
13 | – | 5.47 | – | OC(CNCc1ccco1)COCc1ccccc1 (stereo not drawn) | – | – | –
14 | – | 5.92 | – | OC(CNCCc1cccs1)COCc1ccccc1 (stereo not drawn) | – | – | –
15 | 5.01 | 5.24 | inactive | OC(CNCc1cccs1)COCc1ccccc1 (stereo not drawn) | inactive | inactive | inactive
16 | 4.82 | 4.99 | – | OC(CNC1CCCC1)COCc1ccccc1 (stereo not drawn) | – | – | –
17 | – | 5.11 | – | OC(CNCC1CCCO1)COCc1ccccc1 (stereo not drawn) | – | – | –
18 | – | 4.90 | inactive | OC(CNCc1ccccc1)COCc1ccccc1 (stereo not drawn) | – | – | –
19 | – | 4.90 | – | OC(COCc1ccccc1)CN1CCNCC1 (stereo not drawn) | – | – | –
20 | 5.43 | 5.11 | inactive | CCN(Cc1ccccc1)CC(O)CN(C)Cc1ccccc1 (stereo not drawn) | inactive | inactive | inactive
21 | – | 6.15 | inactive | CCN(Cc1ccccc1)CC(O)COCc1ccccc1 (stereo not drawn) | – | – | –
22 | 5.29 | 5.23 | – | O[C@@H](CNC1CCCC1)COCc1ccccc1 | – | – | –
23 | 5.41 | 5.34 | – | O[C@H](CNC1CCCC1)COCc1ccccc1 | – | – | –
24 | – | 5.08 | inactive | OC(CNCC1CC1)COCc1ccccc1 (stereo not drawn) | – | – | –
25 | 4.33 | 5.70 | inactive | CN(Cc1ccccc1)CC(O)COCc1ccccc1 (stereo not drawn) | – | – | –
